The subject of data set [1] is PANC-1. The data set is described as follows: Cytotoxicity against human PANC1 cells in DMEM measured after 24 hrs by WST8 assay. Format: cell-based. As to conditions: panc-1, 24 h. In outline:
(§1)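 Human pancreatic cancer cells were seeded at 1.5 × 10^4/well in DMEM for 24 h at 37 °C under 5% CO2. After two PBS washes, cells received serially diluted samples in DMEM (nutrient-rich) or NDM (pH 7.4), with a control and blank on each plate. After 24 h, cells were washed and given DMEM with 10% WST-8 for 3 h, then A450 was read. Viability (mean of three wells) = (sample − blank)/(control − blank) × 100. For NDM, PC50 is the concentration killing 50% of cells preferentially. Arctigenin was the positive control.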
Background: Formazan colour is commonly taken as a measure of viable cells.

Data set [2] has as its system PANC-1. Put plainly: Antiausteritic activity against human PANC1 cells in nutrient-deprived medium measured after 24 hrs by WST8 assay. Format: functional. In outline: as §1
The subject of data set [3] is PANC-1. Put plainly: Antiausteritic activity against human PANC1 cells in nutrient-deprived medium assessed as changes in cell morphology by measuring increase in round appearance at 1.5 uM after 24 hrs by ethidium bromide/acridine orange staining based fluorescence imaging method. Format: functional. In outline: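 PANC-1 cells were seeded at 6 × 10^4/well in DMEM and held 24 h at 37 °C under 5% CO2. They were washed twice with PBS, then switched to NDM alone (control) or with compound at 1.5 μM for 24 h. EB/AO reagent was added for 5 min, and cells were imaged under fluorescence and phase contrast (20×). Green AO marks live cells; red EB marks dead cells.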

Calls of active or inactive are those of the source. The calls are words filed in the database; no cut-off is given here.

In the case of `COc1cc(O)c(C(=O)[C@@H]2CC=C(C)[C@@H](CC=C(C)C)[C@H]2c2ccccc2)c(O)c1` [(-)-NICOLAIOIDESIN B], the Activity entry in data set [1] is on record as “Non-Toxic”. The PC50 in data set [2] stood at 2.1 µM.
As for `COc1cc(O)c(C(=O)[C@@H]2CC=C(CCC=C(C)C)C[C@H]2c2ccccc2)c(O)c1`, the Activity entry in data set [1] was “Non-Toxic”. In addition, the result in data set [3] was Active. Also, the PC50 in data set [2] is 0.84 µM.
For the compound `COc1cc(O)cc(O)c1C(=O)[C@@H]1CC=C(C)[C@@H](CC=C(C)C)[C@H]1c1ccccc1`, in data set [1], the Activity entry was “Non-Toxic”. In data set [2], this compound registered a PC50 of 1 µM.
Regarding `COc1cc(O)c(C(=O)[C@@H]2[C@H](CC=C(C)C)C(C)=CC[C@H]2c2ccccc2)c(O)c1` [PANDURATIN A], the Activity entry in data set [1] is “Non-Toxic”. The same compound came in with a PC50 in data set [2] of 7.8 µM.
Consider `CC(C)=CC[C@@H]1C(C)=CC[C@@H](c2ccccc2)[C@@H]1C(=O)c1c(O)cc(O)cc1O` [4-HYDROXYPANDURATIN A], for which, in data set [1], the Activity result was “Non-Toxic”. Moreover, in data set [2], the PC50 was 3.1 µM.
For the compound `COc1cc(C[C@H]2C(=O)OC[C@@H]2Cc2ccc(OC)c(OC)c2)ccc1O` [ARCTIGENIN], the PC50 in data set [2] is 0.83 µM.
As to `CC(C)=CC[C@H]1C(C)=CC[C@@H](c2ccccc2)[C@@H]1C(=O)c1c(O)cc(O)cc1O`, the Activity entry in data set [1] was “Non-Toxic”. The PC50 in data set [2] amounted to 5.8 µM.
For `COc1cc(O)c(C(=O)[C@@H]2[C@H](C/C=C(\C)CO)C(C)=CC[C@H]2c2ccccc2)c(O)c1` the same measures were “Non-Toxic” and 6.3 µM.
Take `COc1cc(O)cc(O)c1C(=O)[C@@H]1CC=C(C)[C@H](CC=C(C)C)[C@H]1c1ccccc1`: the Activity result in data set [1] is reported as “Non-Toxic”. This compound showed a PC50 in data set [2] of 7.4 µM.
For `COc1cc(O)c(C(=O)[C@@H]2[C@H](/C=C/C(C)(C)O)C(C)=CC[C@H]2c2ccccc2)c(O)c1` the same measures were “Non-Toxic” and 6.6 µM.
On to `COc1cc(O)c(C(=O)[C@@H]2[C@@H](CC=C(C)C)C(C)=CC[C@H]2c2ccccc2)c(O)c1`, for which, in data set [1], the Activity entry is recorded as “Non-Toxic”. The same compound registered a PC50 in data set [2] of 7.2 µM.
Regarding `COc1cc(O)c(C(=O)[C@@H]2CC=C(C)[C@@H](/C=C/C(C)(C)O)[C@H]2c2ccccc2)c(O)c1`, the Activity result in data set [1] is on record as “Non-Toxic”. The compound further yielded a PC50 in data set [2] of 3.3 µM.
For `COc1cc(O)c(C(=O)[C@@H]2CC=C(C)[C@H](CC=C(C)C)[C@H]2c2ccccc2)c(O)c1` the same measures were “Non-Toxic” and 7.8 µM.
For `COc1cc(O)cc(O)c1C(=O)[C@@H]1[C@H](/C=C/C(C)(C)OC)C(C)=CC[C@H]1c1ccccc1` the same measures were “Non-Toxic” and 10.5 µM.
For `COc1cc(O)cc(O)c1C(=O)[C@@H]1[C@H](CC=C(C)C)C(C)=CC[C@H]1c1ccccc1` the same measures were “Non-Toxic” and 2.8 µM.
On to `C=C(C)C(O)C[C@@H]1C(C)=CC[C@@H](c2ccccc2)[C@@H]1C(=O)c1c(O)cc(OC)cc1O` (some centres not stated), for which the Activity result in data set [1] is “Non-Toxic”. This compound displayed a PC50 in data set [2] of 18.1 µM.

The record behind these values is ChEMBL document CHEMBL4004817, “Constituents of the Rhizomes of Boesenbergia pandurata and Their Antiausterity Activities against the PANC-1 Human Pancreatic Cancer Line” (J Nat Prod, 2017).
